Activity calls are given as the source filed them. The rule behind the calls is not given here.
Experiments:
[1] = test system: MCF7 (human); experiment: Cytotoxicity against human MCF7 cells after 72 hrs by MTT assay; conditions: MCF7, 72 h
[2] = test system: HeLa (human); experiment: Cytotoxicity against human HeLa cells after 72 hrs by MTT assay
[3] = test system: HeLa; experiment: Cytotoxicity against human HeLa cells at 50 uM after 72 hrs by MTT assay; type: functional, cell-based
Outline: (§1)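 The MTT proliferation assay used MCF-7 or HeLa cells at 2000 per well in DMEM with 10% FBS at 37 °C and 5% CO2, with a 3-day exposure to DMSO-dissolved analogues diluted in medium. Compounds were tested up to the top concentration. A490 at that concentration is reported as percent of the absorbance of untreated cells.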

[4] = test system: MCF7; experiment: Cytotoxicity against human MCF7 cells at 50 uM after 72 hrs by MTT assay; type: functional
Outline: as §1

Structure (SMILES)	IC50 [1] [µM]	IC50 [2] [µM]	Activity [3]	Activity [4] [%]
C[C@@H]1CC[C@@]2(OC1)O[C@H]1C[C@H]3[C@@H]4CC=C5C[C@@H](O[C@@H]6O[C@H](CO)[C@@H](O)[C@H](O)[C@H]6NC(=O)CCCCC6CCSS6)CC[C@]5(C)[C@H]4CC[C@]3(C)[C@H]1[C@@H]2C (stereo partly drawn) [ALPHA LIPOYL]	6.9	7.3		
C[C@@H]1CC[C@@]2(OC1)O[C@H]1C[C@H]3[C@@H]4CC=C5C[C@@H](O[C@@H]6O[C@H](CO)[C@@H](O[C@@H]7O[C@@H](C)[C@H](O)[C@@H](O)[C@H]7O)[C@H](O)[C@H]6NC(=O)CCCCC6CCSS6)CC[C@]5(C)[C@H]4CC[C@]3(C)[C@H]1[C@@H]2C (mixture of isomers)	18.8	39.9		
C[C@@H]1CC[C@@]2(OC1)O[C@H]1C[C@H]3[C@@H]4CC=C5C[C@@H](O[C@@H]6O[C@H](CO)[C@@H](O[C@@H]7O[C@@H](C)[C@H](O)[C@@H](O)[C@H]7O)[C@H](O)[C@H]6NC(=O)c6ccccc6)CC[C@]5(C)[C@H]4CC[C@]3(C)[C@H]1[C@@H]2C	> 50		inactive	68
C[C@@H]1CC[C@@]2(OC1)O[C@H]1C[C@H]3[C@@H]4CC=C5C[C@@H](O[C@@H]6O[C@H](CO)[C@@H](O)[C@H](O)[C@H]6NC(=O)c6ccccc6)CC[C@]5(C)[C@H]4CC[C@]3(C)[C@H]1[C@@H]2C	19.4	18		
C[C@@H]1CC[C@@]2(OC1)O[C@H]1C[C@H]3[C@@H]4CC=C5C[C@@H](O[C@@H]6O[C@H](CO)[C@@H](O[C@@H]7O[C@@H](C)[C@H](O)[C@@H](O)[C@H]7O)[C@H](O)[C@H]6NC(=O)c6cccc([N+](=O)[O-])c6)CC[C@]5(C)[C@H]4CC[C@]3(C)[C@H]1[C@@H]2C	22.8	39.4		
COc1cccc2c1C(=O)c1c(O)c3c(c(O)c1C2=O)C[C@@](O)(C(=O)CO)C[C@@H]3O[C@H]1C[C@H](N)[C@H](O)[C@H](C)O1 [DOXORUBICIN]	0.73	1.03		
C[C@@H]1CC[C@@]2(OC1)O[C@H]1C[C@H]3[C@@H]4CC=C5C[C@@H](O[C@@H]6O[C@H](CO)[C@@H](O[C@@H]7O[C@@H](C)[C@H](O)[C@@H](O)[C@H]7O)[C@H](O)[C@H]6NC(=O)c6cc([N+](=O)[O-])cc([N+](=O)[O-])c6)CC[C@]5(C)[C@H]4CC[C@]3(C)[C@H]1[C@@H]2C	39.5		inactive	
C[C@@H]1CC[C@@]2(OC1)O[C@H]1C[C@H]3[C@@H]4CC=C5C[C@@H](O[C@@H]6O[C@H](CO)[C@@H](O)[C@H](O)[C@H]6NC(=O)c6cc([N+](=O)[O-])cc([N+](=O)[O-])c6)CC[C@]5(C)[C@H]4CC[C@]3(C)[C@H]1[C@@H]2C	18.7	21		
C[C@@H]1CC[C@@]2(OC1)O[C@H]1C[C@H]3[C@@H]4CC=C5C[C@@H](O[C@@H]6O[C@H](CO)[C@@H](O)[C@H](O)[C@H]6NC(=O)c6cccc([N+](=O)[O-])c6)CC[C@]5(C)[C@H]4CC[C@]3(C)[C@H]1[C@@H]2C	13.6	16.1		

Reference: ChEMBL document CHEMBL1152660, “Structural analogues of diosgenyl saponins: synthesis and anticancer activity” (Bioorg Med Chem, 2009)
